Source: ChEMBL document CHEMBL4725480 (ACS Med Chem Lett, 2020)
Activity calls are given as the source filed them. The rule behind the calls is not given here.

Key:
[1] = target: NAD-dependent protein deacylase sirtuin-6 (Homo sapiens) (UniProt Q8N6T7); assay: Activation of N-terminal His-tagged human SIRT6 (1 to 355 residues) expressed in Escherichia coli M15(pREP4) assessed as increase in deacetylation activity using FdL1 substrate peptide incubated for 1 hr in presence of NAD+ by fluorescence assay; settings: filed as activator
Sequence of NAD-dependent protein deacylase sirtuin-6 (Homo sapiens) (Q8N6T7 whole entry, the tested form may be a part): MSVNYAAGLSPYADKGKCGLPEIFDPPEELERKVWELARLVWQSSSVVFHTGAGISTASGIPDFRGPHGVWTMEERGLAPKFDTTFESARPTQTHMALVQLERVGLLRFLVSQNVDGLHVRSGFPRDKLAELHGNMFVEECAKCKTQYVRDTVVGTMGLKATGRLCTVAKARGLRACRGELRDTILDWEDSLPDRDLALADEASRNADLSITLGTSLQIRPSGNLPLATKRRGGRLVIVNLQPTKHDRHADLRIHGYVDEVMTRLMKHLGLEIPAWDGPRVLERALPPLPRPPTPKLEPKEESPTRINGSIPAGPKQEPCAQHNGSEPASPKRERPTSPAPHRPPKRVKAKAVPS
How it was run: (§1)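 Deacetylation assay with the fluorophore-labelled FdL substrate, run alongside a control for artificial effects from the compound interacting with the fluorophore; fluorescence read-out.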

[2] = target: T1, NAD-dependent protein deacetylase sirtuin-3, mitochondrial (Homo sapiens, UniProt Q9NTG7); assay: Inhibition of N-terminal His-tagged human recombinant SIRT3 (118 to 399 residues) expressed in Escherichia coli assessed as decrease in substrate deacetylation using QPK(acetyl-K) as substrate at 250 to 1000 uM incubated for 30 mins by fluorescence based analysis; settings: 0.5 h, dose 250-1000 µM
T1 sequence (Q9NTG7 whole entry): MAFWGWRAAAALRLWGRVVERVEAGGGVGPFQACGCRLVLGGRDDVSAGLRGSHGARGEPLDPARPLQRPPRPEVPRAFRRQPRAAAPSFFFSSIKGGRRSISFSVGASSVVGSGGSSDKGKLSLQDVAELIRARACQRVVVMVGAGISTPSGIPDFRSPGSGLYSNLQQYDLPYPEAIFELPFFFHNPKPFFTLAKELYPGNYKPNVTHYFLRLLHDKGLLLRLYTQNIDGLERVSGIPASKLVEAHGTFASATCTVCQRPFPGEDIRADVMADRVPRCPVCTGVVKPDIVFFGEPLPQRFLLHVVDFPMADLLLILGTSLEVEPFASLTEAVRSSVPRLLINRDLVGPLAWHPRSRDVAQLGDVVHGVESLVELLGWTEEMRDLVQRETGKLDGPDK

[3] = target: NAD-dependent protein deacylase sirtuin-6 (Homo sapiens) (UniProt Q8N6T7); assay: Activation of His-tagged N-terminal truncated human SIRT6 (13 to 355 residues) expressed in Escherichia coli BL21 (DE3) codon+ cells assessed as increase in deacetylation activity using acetyl-H3K9 peptide as substrate incubated for 2 hrs in presence of NAD+ by mass spectrometric analysis relative to control; settings: filed as activator
[4] = target: T2, NAD-dependent protein deacetylase sirtuin-2 (Homo sapiens, UniProt Q8IXJ6); assay: Inhibition of N-terminal His-tagged human recombinant SIRT2 (55 to 356 residues) expressed in Escherichia coli Rossetta2 cells assessed as decrease in substrate deacetylation activity using QPK(acetyl-K) as substrate at 250 to 1000 uM incubated for 30 mins by fluorescence based analysis; settings: 0.5 h, dose 250-1000 µM
T2 sequence (Q8IXJ6 whole entry): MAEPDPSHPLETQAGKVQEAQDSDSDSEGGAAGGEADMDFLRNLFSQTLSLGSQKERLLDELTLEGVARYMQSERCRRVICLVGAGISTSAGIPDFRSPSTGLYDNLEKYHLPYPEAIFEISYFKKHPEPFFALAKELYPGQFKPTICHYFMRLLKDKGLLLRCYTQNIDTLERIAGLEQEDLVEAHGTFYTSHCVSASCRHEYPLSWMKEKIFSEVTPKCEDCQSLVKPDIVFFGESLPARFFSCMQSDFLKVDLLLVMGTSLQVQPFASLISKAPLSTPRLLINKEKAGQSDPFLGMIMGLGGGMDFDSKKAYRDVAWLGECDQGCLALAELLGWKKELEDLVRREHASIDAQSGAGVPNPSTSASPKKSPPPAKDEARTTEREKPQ

[5] = target: NAD-dependent protein deacylase sirtuin-6 (Homo sapiens) (UniProt Q8N6T7); assay: Activation of N-terminal His-tagged human SIRT6 (1 to 355 residues) expressed in Escherichia coli M15(pREP4) assessed as increase in deacetylation activity using acetyl-H3K9 peptide as substrate incubated for 2 hrs in presence of NAD+ by mass spectrometric analysis relative to control
How it was run: (§2)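 Deacetylation measured by mass spectrometry using an unlabelled acetylated peptide that represents the physiological histone H3 Lys9 site (H3K9ac); compound tested across a dose range.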

[6] = target: T3, NAD-dependent protein deacetylase sirtuin-1 (Homo sapiens, UniProt Q96EB6); assay: Inhibition of N-terminal His-tagged human full length recombinant SIRT1 expressed in Escherichia coli at 250 to 1000 uM by fluorescence based analysis; settings: dose 250-1000 µM
T3 sequence (Q96EB6 whole entry): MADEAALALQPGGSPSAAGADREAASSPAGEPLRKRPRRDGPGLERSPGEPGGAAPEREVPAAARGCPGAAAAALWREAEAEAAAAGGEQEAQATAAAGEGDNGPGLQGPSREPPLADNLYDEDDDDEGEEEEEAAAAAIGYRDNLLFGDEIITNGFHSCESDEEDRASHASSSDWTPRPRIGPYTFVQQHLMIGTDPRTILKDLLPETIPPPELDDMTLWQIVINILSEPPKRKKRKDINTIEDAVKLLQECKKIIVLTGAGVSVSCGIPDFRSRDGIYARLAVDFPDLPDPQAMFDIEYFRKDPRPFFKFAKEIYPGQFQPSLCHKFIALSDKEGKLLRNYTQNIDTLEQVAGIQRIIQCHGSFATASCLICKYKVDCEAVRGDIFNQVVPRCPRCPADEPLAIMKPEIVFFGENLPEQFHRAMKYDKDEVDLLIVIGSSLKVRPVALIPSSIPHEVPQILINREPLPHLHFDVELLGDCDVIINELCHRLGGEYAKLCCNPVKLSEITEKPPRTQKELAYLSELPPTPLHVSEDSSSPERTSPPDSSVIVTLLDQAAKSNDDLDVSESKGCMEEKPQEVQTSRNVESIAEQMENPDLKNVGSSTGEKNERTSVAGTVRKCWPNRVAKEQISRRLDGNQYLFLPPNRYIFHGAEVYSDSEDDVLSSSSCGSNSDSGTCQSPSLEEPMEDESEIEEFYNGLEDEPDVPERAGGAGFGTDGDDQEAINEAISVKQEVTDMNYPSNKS

[7] = target: NAD-dependent protein deacylase sirtuin-6 (Homo sapiens) (UniProt Q8N6T7); assay: Activation of N-terminal His-tagged human SIRT6 (1 to 355 residues) expressed in Escherichia coli M15(pREP4) assessed as increase in deacetylation activity using acetyl-H3K9 peptide as substrate incubated for 2 hrs in presence of NAD+ by mass spectrometric analysis; settings: filed as activator; how it was run: as §2
[8] = target: NAD-dependent protein deacylase sirtuin-6 (Homo sapiens) (UniProt Q8N6T7); assay: Activation of N-terminal His-tagged human SIRT6 (1 to 355 residues) expressed in Escherichia coli M15(pREP4) assessed as increase in substrate deacetylation activity using FdL1 substrate peptide at 250 to 1000 uM incubated for 1 hr in presence of NAD+ by fluorescence assay; settings: filed as activator, dose microM 250-1000, time 1.0 hrs; how it was run: as §1

CC(C)n1c(/C=C/C(O)CC(O)CC(=O)O)c(-c2ccc(F)cc2)c2ccccc21 (stereo not drawn) [FLUVASTATIN]
Activity [1]: Active | inhibition (INH) [2]: Active | fold change (FC) [3]: 4 | inhibition (INH) [4]: Active | fold change (FC) [5]: > 3 | inhibition (INH) [6]: Active | Activity [7]: Dose-dependent effect | Activity [8]: Active
